Results on 18 compounds are retold here after PubChem BioAssay.

Experiment [1] is described as follows: OD615 S. cerevisiae growth inhibition, permissive medium, pilot counter-assay, permissive growth control for S. cerevisiae lifespan shortening project (AID 705;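 active = growth inhibition above 25% in both replicates, a cutoff set 3 SD above the mean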). The following applies: OD615, 24 h, at 10 µM, active compounds read high. An outline of the steps:
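Test system: Saccharomyces cerevisiae strain carrying genetically modified DeaD replicative-lifespan system; buffer or medium: SC raffinose/galactose permissive medium; dosing: one dose 10 µM, DMSO 0.25% final; times: 24 h exposure, 30 °C; measured by: OD at 615 nm; read-out basis: growth inhibition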

Experiment [2] in a line: Restrictive medium S. cerevisiae growth inhibition, OD615, pilot screen of yeast lifespan reduction project, restrictive growth control (AID 706;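 active = growth inhibition above a set limit, 3 SD over mean compound inhibition, in both replicates, cut at about 43% in these data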;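 note: modified DeaD lifespan yeast strain shifted to restrictive glucose medium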). The conditions noted are these: OD615, 48 h, at 10 µM, active compounds read high. An outline of the steps:
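material = engineered S. cerevisiae DeaD strain | buffer or medium = glucose-based CSMM-D restrictive medium | dosing = one concentration, 10 µM final, 0.25% DMSO | schedule = 4 h pre-growth plus 48 h compound exposure, 30 °C | detection = OD615 absorbance reading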

The nature of experiment [3]: viability gain of MRP-1-high H69AR cells under doxorubicin, pilot screen, MRP-1 activator project, CellTiter-Glo, duplicate (AID 807).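 Note: compound pretreatment 18-22 h then 72 h combined with doxorubicin; 0% = doxorubicin alone and 100% = vehicle without doxorubicin.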 The conditions noted are these: H69AR viability with doxorubicin, CellTiter-Glo luminescence; at 10 µM; active compounds read high. In general terms: Cellular ATP, detected with luciferase, serves as a proxy for viable cell number.
Experiment [4] can be described thus: growth suppression of beta-catenin knockout HCT116, pilot screen, human colon tumor cells (AID 823;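 active = cell viability at or below a set limit in both duplicate runs, the limit being the all-compound median minus 4 SD, cut at about 23% in these data, passing the limit was not always enough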;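 note: 0% = wells killed by 20 µM Hyamine and 100% = untreated DMSO cell wells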). The conditions noted are these: CellTiter-Glo, 60 h, at 10 µM, active compounds read low.
Experiment [5] can be described thus: growth suppression of PTEN-deleted HCT116, pilot screen, cell-based, HCT116 clonal line, CellTiter-Glo (AID 824;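 active = viability at or below 27.92% in each of two runs, the all-compound median minus 4 SD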;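 note: 0% = 20 µM Hyamine control and 100% = vehicle cell control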). The following applies: 60 h, at 10 µM, active compounds read low.
Experiment [6] in a line: inhibitors of the yeast RAM network, pilot screen, dse1pr::URA3 reporter, 5-FOA selection (AID 869;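 active = inhibition over a set limit, the all-compound mean plus 3 SD, in both replicate runs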;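 note: 0% = DMSO wells with no growth and 100% = 10 µM 1-NA-PP1 with full growth; RAM network block rescues cells from 5-FOA so hits raise OD615 growth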). The following applies: S. cerevisiae dse1pr::URA3 5-FOA growth, OD615, 2 d; at 10 µM; active compounds read high; strain carries analog-sensitive mutant Cbk1 kinase.
Experiment [7] can be described thus: RAM signaling pathway blockade in yeast – S. cerevisiae, Pdr1DBD-CYC8 efflux-inhibited sensitized strain, primary screen (AID 1298;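 active = RAM network inhibition above 8.4% in each of two replicates, 3 SD over the compound average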;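 note: 0% = DMSO untreated cells without growth and 100% = 10 µM 1-NA-PP1 full growth; higher means more yeast growth rescued from 5-FOA killing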). The conditions noted are these: S. cerevisiae cbk1-as DSE1-URA3 strain, 5-FOA growth OD615, 2 d; at 50 µM; active compounds read high.

Molecules are shown by their SMILES. Unmarked numbers belong to inactive results. Inconclusive results are not listed. The source made the active and inactive calls.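 Rule for the calls, unless noted: active = viability increase at or above a cutoff of the median across tested compounds plus 3 SD (cut at about 8.5% in these data, passing the limit was not always enough); inconclusive = some gains above the cutoff, reason not given; inactive = the rest.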

A word on the viability: it is a read-out of living cells in per cent, often relative to untreated cells. For orientation: inhibition means the relative decrease from the control value, in per cent. As to `CC(C)COC(=O)c1cc(=O)[nH]c2ccccc12`, the growth inhibition in experiment [1] was -4.92%; in experiment [2], -14.4%. Besides, in experiment [3], the viability increase was -2.47%. The viability in experiment [4] is 87.4%; in experiment [5], 84.1%. The inhibition in experiment [6] is 0.855%. Moreover, the RAM network inhibition in experiment [7] was 0.1%.

In the case of `Cc1csc2ncc(C(=O)Nc3ccc(C(F)(F)F)cc3)c(=O)n12`, the growth inhibition in experiment [1] was -10.2%; in experiment [2] it was -17.2%. Moreover, the viability increase in experiment [3] was -2.44%. For the same compound, the viability is 84.8% in experiment [4] and 85.8% in experiment [5]. The inhibition in experiment [6] was 3.73%. Further, in experiment [7], the RAM network inhibition was 3.03%.

`CCOC(=O)c1c(C)n(C)c2ccc(OCC(O)CN3CCN(C)CC3)cc12` (stereo unspecified): the growth inhibition in experiment [1] was -9.58%; in experiment [2] it was -16.5%. Further, the viability increase in experiment [3] is -1.87%. Moreover, the figures for the viability in experiment [4] and in experiment [5] were 96.2% and 106%, respectively. For the same compound, in experiment [6], the inhibition was 1.1%. Also, in experiment [7], the RAM network inhibition is -0.99%.

Turning to `Cc1nn2cc(-c3ccccc3)nc2s1`, the results for the growth inhibition in experiment [1] and in experiment [2] were -5.37% and -7.45%, respectively. The viability increase in experiment [3] is -1.05%. Also, the viability in experiment [4] is 93.3%; in experiment [5] it was 91.6%. Besides, in experiment [6], the inhibition was 0.575%. Moreover, the RAM network inhibition in experiment [7] is 4.7%.

With `CCn1c(CNC(=O)COC)nc2ccccc21`, the figures for the growth inhibition in experiment [1] and in experiment [2] were -5.41% and 0.165%, respectively. The viability increase in experiment [3] is 0.97%. Besides, the viability in experiment [4] is 105%; in experiment [5] it was 97.2%. For the same compound, the inhibition in experiment [6] is 0.7%. The RAM network inhibition in experiment [7] is 5.67%.

Take `O=C(NCc1cccnc1)c1ccc(CS(=O)(=O)c2ccc(Br)cc2)o1`: the figures for the growth inhibition in experiment [1] and in experiment [2] were -8.28% and -13.7%, respectively. Moreover, in experiment [3], the viability increase is -1.28%. Moreover, the viability in experiment [4] is 95.3%; in experiment [5], 92.8%. Besides, in experiment [6], the inhibition is 0.655%. In addition, the RAM network inhibition in experiment [7] is 3.41%.

On to `CCOC(=O)c1c(/N=C/N(C)C)sc(C(=O)OC)c1C`, for which the results for the growth inhibition in experiment [1] and in experiment [2] were -5.39% and 3.21%, respectively. For the same compound, the viability increase in experiment [3] was -4.56%. Besides, the viability in experiment [4] is 91.1%; in experiment [5] it was 89.6%. For the same compound, the inhibition in experiment [6] was 0.78%. In addition, the RAM network inhibition in experiment [7] was 1.45%.

As to `CN(CC(CC(=O)Nc1nncs1)c1ccccc1)S(=O)(=O)c1ccccc1` (stereo unspecified), the growth inhibition in experiment [1] is -13.9%; in experiment [2] it was -11.4%. Further, the viability increase in experiment [3] was -1.16%. In addition, the values for the viability in experiment [4] and in experiment [5] were 96.2% and 81.2%, respectively. In addition, the inhibition in experiment [6] was 1.82%. Moreover, the RAM network inhibition in experiment [7] was 3.38%.

Turning to `CCOC(=O)c1csc(NC(=O)C(C)(C)C)n1`, the growth inhibition in experiment [1] is -6.04%; in experiment [2] it was -0.045%. Also, in experiment [3], the viability increase was 2.71%. For the same compound, the viability is 105% in experiment [4] and 98.8% in experiment [5]. Moreover, the inhibition in experiment [6] was 0.48%. In addition, the RAM network inhibition in experiment [7] was -1.57%.

`CC(=O)NCC(=O)OCC(=O)c1ccc(C)c(C)c1`: the growth inhibition in experiment [1] was -7.93%; in experiment [2], -2.07%. The viability increase in experiment [3] was -1.39%. Moreover, the viability was 88.8% in experiment [4] and 95.1% in experiment [5]. Besides, the inhibition in experiment [6] is 0.75%. Moreover, the RAM network inhibition in experiment [7] is -0.41%.

For `CCCC1(C(=O)O)NC(c2ccc(OC)cc2O)C2C(=O)N(c3ccc(OC)cc3)C(=O)C21` (stereo unspecified), the growth inhibition was -7.46% in experiment [1] and 1.98% in experiment [2]. The viability increase in experiment [3] is -0.54%. Besides, the viability in experiment [4] is 95.8%; in experiment [5], 91.6%. In addition, the inhibition in experiment [6] was 1.48%. Also, the RAM network inhibition in experiment [7] is 2.34%.

On to `CCC1CCCCN1C(=O)CSc1nnc(-c2cccc(Cl)c2)o1` (stereo unspecified), for which the growth inhibition in experiment [1] was 8.15%; in experiment [2], 46.1% (active). In addition, the viability increase in experiment [3] was -3.24%. Besides, the viability was 86.8% in experiment [4] and 91.5% in experiment [5]. Further, in experiment [6], the inhibition was 1.4%. In addition, the RAM network inhibition in experiment [7] was 1.06%.

In the case of `CCOC(=O)N1CCC(NC(=O)c2cc3c(-c4ccc(Cl)cc4)nn(C)c3s2)CC1`, the results for the growth inhibition in experiment [1] and in experiment [2] were -2.75% and -2.64%, respectively. Moreover, in experiment [3], the viability increase was -5.61%. Further, the viability is 91.4% in experiment [4] and 92.1% in experiment [5]. The inhibition in experiment [6] is -0.04%. Also, in experiment [7], the RAM network inhibition was 2.43%.

With `CNC(=O)c1nnc(Cc2ccc(F)cc2)o1`, the results for the growth inhibition in experiment [1] and in experiment [2] were 2.65% and 1.31%, respectively. Also, the viability increase in experiment [3] is -0.04%. The viability in experiment [4] is 93.8%; in experiment [5], 98.9%. Also, the inhibition in experiment [6] is 0.195%. Besides, the RAM network inhibition in experiment [7] was 2.48%.

With `CC1Cc2nc(SCC(=O)Nc3nccs3)n(Cc3ccccc3)c(=O)c2S1` (stereo unspecified), the growth inhibition is 4.49% in experiment [1] and 8.66% in experiment [2]. The viability increase in experiment [3] is -2.23%. In addition, the viability in experiment [4] is 94.8%; in experiment [5] it was 88.4%. Moreover, the inhibition in experiment [6] is 2.21%. In addition, the RAM network inhibition in experiment [7] is 3.83%.

For the compound `COc1ccc(NC(=O)c2ccc3c(c2)n(C)c(=O)n3C)cc1`, the growth inhibition in experiment [1] is -9.67%; in experiment [2] it was -7.33%. The viability increase in experiment [3] was -5.39%. Moreover, the viability in experiment [4] and in experiment [5] was 55.7% throughout. Also, the inhibition in experiment [6] was 1.06%. Moreover, the RAM network inhibition in experiment [7] is 4.75%.

Take `CCOC(=O)N1CCC(NC(=O)C2CCCCN2S(=O)(=O)c2ccc(F)cc2)CC1` (stereo unspecified): the growth inhibition in experiment [1] was -12.5%; in experiment [2], -1.21%. The viability increase in experiment [3] was -3.71%. Further, the viability in experiment [4] was 94%; in experiment [5], 89.6%. In addition, the inhibition in experiment [6] is 0.405%. Moreover, the RAM network inhibition in experiment [7] was -0.16%.

Regarding `CCOC(=O)N1CCN(C(=O)Cn2c(=O)sc3ccccc32)CC1`, the growth inhibition in experiment [1] was -1.79%; in experiment [2], -7.62%. For the same compound, the viability increase in experiment [3] is -0.84%. Further, the figures for the viability in experiment [4] and in experiment [5] were 100% and 97.6%, respectively. Moreover, the inhibition in experiment [6] is 1.68%. In experiment [7], the RAM network inhibition is 5.71%.
